Bioassay records as filed in PubChem BioAssay.
The list is not random: actives were taken first. Their share in the collection is about 3.9%.
TAAR1 agonist: human TAAR1 agonists, primary screen, Fluo-8 calcium fluorescence, CHO RD-HGA16 cells. 360,000 tested, 0.99% active. AID 624467, 2012. Trace amine-associated receptor 1 (Homo sapiens), Q96RJ0. vehicle wells 0%, saturating PEA agonist 100%. activation, % at 3 µM;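 active = activation above the mean activation of all test compounds in the run plus 3 SD, cut at about 38% in these data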
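System: CHO-derived RD-HGA16 cells with stable Gα16 and human TAAR1 / Times: 17-24 h plating, Fluo-8 75 min 37 °C, 30 min RT / Technique: calcium-sensitive Fluo-8 signal, excitation 470-495, emission 515-575 nm / Measure: % activation relative to PEA EC100 response / Benchmarks: DMSO and PEA EC100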
HTR2A ag: mouse Htr2a agonists via beta-arrestin recruitment, primary screen, cell-based, luminescence | 5-hydroxytryptamine receptor 2A (Mus musculus), P35363 | 360,000 tested, 0.66% active | activation, % at 7.6 µM | CHO-K1 mHTR2A beta-arrestin complementation; percent of 30 µM serotonin response;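 active = activation above a run cutoff, the mean activation of all tested compounds plus 3 SD, cut at about 14% in these data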
Target sequence (P35363 whole entry, looked up): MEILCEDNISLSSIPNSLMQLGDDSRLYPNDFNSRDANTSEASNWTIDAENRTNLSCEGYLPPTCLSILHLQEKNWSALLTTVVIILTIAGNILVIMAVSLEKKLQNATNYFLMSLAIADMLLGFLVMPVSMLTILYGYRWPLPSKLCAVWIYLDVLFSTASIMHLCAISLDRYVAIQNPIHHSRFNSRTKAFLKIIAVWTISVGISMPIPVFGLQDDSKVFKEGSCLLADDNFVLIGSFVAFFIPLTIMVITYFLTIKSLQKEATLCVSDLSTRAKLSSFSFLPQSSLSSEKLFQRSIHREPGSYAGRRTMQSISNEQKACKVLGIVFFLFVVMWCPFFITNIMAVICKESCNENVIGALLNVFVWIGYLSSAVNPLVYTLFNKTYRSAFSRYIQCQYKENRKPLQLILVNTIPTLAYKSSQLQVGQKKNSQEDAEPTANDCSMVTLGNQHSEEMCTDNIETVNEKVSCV
CHRM1 antagonist: human M1 muscarinic receptor antagonists, primary screen, CHO-K1 cells, Fluo-8 calcium fluorescence, 1536-well. Muscarinic acetylcholine receptor M1 (Homo sapiens), P11229. CHO-K1 hM1, ACh EC80 antagonist. inhibition, % at 3 µM. 360,000 tested, 1.3% active. AID 588852, 2011;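 active = percent inhibition above its own plate's cutoff, namely the mean of that plate's compound wells plus 3 SD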;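 note: peak over basal fluorescence ratio during 140 s after agonist addition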
TAAR1 antagonist: human TAAR1 antagonists, primary screen, Fluo-8 calcium fluorescence, CHO RD-HGA16 cells; antagonist; inhibition, % at 3 µM; 360,000 tested, 1.5% active; AID 624466, 2012;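 active = inhibition above a per-plate cutoff, the mean inhibition of test compounds on that plate plus 3 SD, cut at about 49% in these data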
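Assay system: CHO-derived RD-HGA16 cells stably expressing human TAAR1 plus Gα16. Timing: 140 s kinetic read after compound, 140 s after agonist. Technique: kinetic Fluo-8 calcium fluorescence measurement. Measure: % inhibition of agonist calcium response.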
CHRM1 PAM: human M1 muscarinic receptor positive allosteric modulators, primary screen, CHO-K1 cells, Fluo-8 calcium fluorescence, 1536-well | 360,000 tested, 0.088% active | AID 588819, 2011 | CHO-K1 hM1, ACh EC20; 0% = ACh EC20, 100% = maximal ACh | activation, % at 3 µM | Muscarinic acetylcholine receptor M1 (Homo sapiens), P11229; in the data active = activation above about 19%, passing the limit was not always enough
M1 ag: human M1 muscarinic receptor agonists, primary screen, Fluo-8 calcium fluorescence, CHO-K1 cells, HTS. AID 588814, 2011. activation, % at 3 µM. 360,000 tested, 0.33% active. CHO-K1 hM1, agonist mode; 0% DMSO, 100% acetylcholine EC100. Muscarinic acetylcholine receptor M1 (Homo sapiens), P11229;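 active = activation above the run's mean compound activation plus 3 SD, cut at about 16% in these data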;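 note: peak over basal fluorescence ratio within a 140 s kinetic read after compound addition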
Large screens that a line does not name were inactive.

Cc1ccc(C)c(S(=O)(=O)N2CCCC2CNC(=O)C(=O)NC2CC2)c1 (stereo not drawn)	none
Cc1cc(/C=C2/SC(=S)N(c3cccc(Cl)c3)C2=O)c(C)n1-c1cccnc1	CHRM1 antagonist 27
Cc1ccccc1N1CC(O)(c2cccs2)[N+]2=C1CCCC2 (stereo not drawn)	none
COc1cc(OC)c(NC(=O)c2ccccc2F)cc1Cl	none
Cc1sc2ncnc(N3CCN(CCOc4ccc(Cl)cc4)CC3)c2c1C	CHRM1 antagonist 43
CCn1c(C)c(C(=O)O)c2cc(OC)c3ccccc3c21	none
COc1ccc2nc(C(F)(F)C(F)(F)F)c(C#N)c(N)c2c1	TAAR1 agonist 42
COC(CNC(=O)c1ccc2c(c1)ncn2C1CCCCCC1)OC	none
Cc1cccc(CN2C(=O)/C(=C\c3ccc(C(=O)NCCN4CCOCC4)cc3)Sc3ccccc32)c1	CHRM1 antagonist 32.5 (no result: TAAR1 agonist, TAAR1 antagonist)
Cc1ccc(O)c(C(=O)c2cc(C#N)c(=O)n(-c3nccs3)c2)c1	TAAR1 agonist 51, M1 ag 22
C[C@H]1COc2cccc(N3CCC[C@H]3CO)c2S(=O)(=O)N1	none (no result: CHRM1 antagonist, CHRM1 PAM, M1 ag)
COc1ccc(C2NCCc3c2[nH]c2ccccc32)cc1COc1ccc(F)cc1 (stereo not drawn)	TAAR1 agonist 49
C(=C\c1ccccc1)/CN1CCN(C(c2ccnc3ccccc23)c2nnnn2C2CCCCC2)CC1 (stereo not drawn)	none
COc1ccc2nc(N3CCN(C(=O)C4COc5ccccc5O4)CC3)sc2c1 (stereo not drawn)	none
Cc1ccc(C=C(C#N)C(=O)c2ccccc2)cc1	none
O=C(NCCCN1CCOCC1)C(=O)N/N=C/c1c2ccccc2cc2ccccc12	CHRM1 antagonist 65.2
COc1ccc(CCNCc2cc(C)n(-c3ccc(OC)cc3)c2C)cc1	TAAR1 agonist 44.7
c1ccc2c(c1)ccc1nnc(SCc3ccc4c(c3)OCCO4)n12	none
Cc1c(Cc2ccc3c(c2)OCO3)sc(NC(=O)c2cccc3ccccc23)c1C(N)=O	CHRM1 antagonist 101.4
COCCN(C(=O)COC(=O)CC1CCCCC1)c1c(N)n(Cc2ccccc2)c(=O)[nH]c1=O	none
CCCNC(=O)c1cc(C2CCCCN2C(=O)OCC(C)C)on1 (stereo not drawn)	CHRM1 antagonist 42
O=C1CC(N(O)c2ccccc2)C(=O)N1c1cc(Cl)cc(Cl)c1 (stereo not drawn)	M1 ag 26.8
CN1CCN(CC#CCC(O)(c2ccccc2)C2CCCC2)CC1 (stereo not drawn)	CHRM1 antagonist 34.1
CCOC(=O)C1=C(C(=O)OCC)C2N(Cc3ccc(C(F)(F)F)cc3)c3ccccc3[C@@]23C[C@@H](C(=O)OC)N(S(=O)(=O)c2cccs2)C3=N1 (stereo partly drawn)	none (no result: HTR2A ag, CHRM1 antagonist, CHRM1 PAM, M1 ag)
OC(COCc1ccccc1)CN1CCc2ccccc2C1 (stereo not drawn)	none
CC1(OC(=O)C2CCCC2)C(=O)C=C2C=C(c3ccsc3)N(C3CCCCC3)C=C2C1=O (stereo not drawn)	none
CC(CNC(=O)c1cc(COc2ccc3ncccc3c2)on1)c1ccccc1 (stereo not drawn)	CHRM1 antagonist 43
CC1Sc2ccc(S(=O)(=O)N3CCC(C(=O)NCC(C)c4ccccc4)CC3)cc2NC1=O (stereo not drawn)	TAAR1 agonist 41.7, CHRM1 antagonist 46.5
CC(=O)c1ccc(NC(=S)N(CCCN(C)C)Cc2ccccc2)cc1	CHRM1 antagonist 44
COc1cc(CCCN2CCNC[C@@H]2c2ccccc2)cc(OC)c1OC	none
CCC(C)(C)C1CCc2[nH]nc(C(=O)NCCCNC(=O)OC(C)(C)C)c2C1 (stereo not drawn)	none
O=C(CCNC(=O)c1ccco1)Nc1ccc(OC(F)(F)F)cc1	none
Cc1ccc(NC(=O)CN2C(=O)C(=O)N(C3CCCC3)C2=O)c(Cl)c1	none
COC(=O)c1ccc2c(c1)C(=O)/C(=C/c1ccc(C)cc1)O2	none
O=C(/C=C/c1ccc([N+](=O)[O-])cc1)Nc1cccc(S(=O)(=O)NC2=NCCCCC2)c1	TAAR1 antagonist 49
CC1(C)CC(=O)C(C=Nc2ccccc2Sc2ccccc2)=C(O)C1	CHRM1 antagonist 63 (no result: TAAR1 agonist, TAAR1 antagonist)
C=C(C)COc1ccc2oc(C)c(C(=O)OCCOC)c2c1	none
Cc1cccc(C)c1NC(=O)CN(C)C(=O)C1CCN(c2ncnc3sc(C)c(C)c23)CC1	none
O=C(NC1CCCC1)C1CCN(C(=O)NCc2ccccc2)CC1	none
CCCCN1C2CCCC1CC(NC(=O)C1CCCCC1)C2 (stereo not drawn)	CHRM1 antagonist 42.6
O=C1Oc2ccccc2C(=O)/C1=C/N1CCN(c2ccccc2F)CC1	TAAR1 agonist 39
CCCC[n+]1ccn(-c2nc3ccccc3nc2[N-]S(=O)(=O)c2ccccc2)c1	M1 ag 19
COc1cc(OC)c2cc(C(=O)N[C@@H](Cc3ccccc3)C(=O)O)n(C)c2c1	none
CCCCCCC[C@@H](C/C=C/CCC(=O)N(C)C/C(=C/Cl)C/C(=C\C(=O)N1CC(OC)=CC1=O)OC)OC	CHRM1 antagonist 33
COc1ccc(-c2cc(C(=O)N3CCN(c4ccccc4)CC3)c3ccccc3n2)cc1OC	none
O=c1[nH]c(=S)[nH]c2c1C(c1cccc(C(F)(F)F)c1)OC(CCc1ccccc1)C2 (stereo not drawn)	none (no result: CHRM1 antagonist, CHRM1 PAM, M1 ag)
O=[N+]([O-])C(/C=C(\Cl)[N+](=O)[O-])=C1N(Cc2ccc(Cl)nc2)CCN1Cc1ccc(Cl)nc1	none
COc1cc(C(=O)N2CCN(c3ccccc3)CC2)c([N+](=O)[O-])cc1OC	none
OC[C@@H]1CN(Cc2ccc(F)cc2)C[C@H](n2cnc3c(N4CCCC4)ncnc32)O1	none
Cc1ccc(NS(=O)(=O)c2ccc(C(=O)NCC3CCCO3)cc2)cc1 (stereo not drawn)	TAAR1 agonist 40
CCOc1ccc(C(=O)Nc2ccc(Cc3ccncc3)cc2)cc1Br	none
O=C(C1CCCN(c2ncnc3c2nc2n3CCCCC2)C1)N1CCN(c2cccc(Cl)c2)CC1 (stereo not drawn)	TAAR1 agonist 40.4, TAAR1 antagonist 87.8
COc1cccc(-c2nc(-c3ccc(NC(=O)c4cccs4)cc3)no2)c1	TAAR1 antagonist 51.2
Cc1nn(-c2ccccc2)c(C)c1-c1nnc(-c2c(C)nn(-c3ccccc3)c2C)o1	none
O=[N+]([O-])c1cccc(-c2nc(-c3ccccc3)c(-c3cccs3)[nH]2)c1	TAAR1 antagonist 58
